Sampled rows, rich in hits. Any-hit rate of the full collection: about 2.2%.
Rin1 Abl inh – inhibitors of Rin1-Abl protein binding, primary screen, biochemical, TR-FRET; 0.4% of 360,000 active; AID 588664, 2011; inhibition, % at 7.35 µM; in the data active = inhibition above about 5%, passing the limit was not always enough
PAD4 FP inh – human PAD4 inhibitors, primary screen, biochemical, fluorescence polarization, 1536-well format. inhibition, % at 6.36 µM. recombinant PAD4, RCA probe fluorescence polarization. 0.41% of 330,000 active. Protein-arginine deiminase type-4 (Homo sapiens), Q9UM07;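 active = percent inhibition above a cutoff equal to the mean of all tested compounds plus 3 SD, cut at about 15% in these data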;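 also: 0% = PAD4 with RCA probe and DMSO and 100% = probe without PAD4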
UBC9 SUMO inh – inhibitors of in vitro SUMOylation cascade, primary screen, biochemical, HTRF, uHTS. 0.36% of 290,000 active. inhibition, % at 35 µM. HTRF SUMOylation assay, SAE1/SAE2 + UBC9. AID 2006, 2009; in the data active = inhibition above about 50%, passing the limit was not always enough; inconclusive = no clear call, values can overlap the other calls
Apaf1 inhib – inhibitors of human Apaf-1 apoptosome, primary screen, biochemical, DEVD-Rh110 fluorescence, uHTS | Apoptotic protease-activating factor 1 (Homo sapiens), O14727 | reconstituted apoptosome caspase-3 activity | inhibition, % at 20 µM | 0.71% of 330,000 active | AID 489030, 2010; active = inhibition of at least 40% at 20 µM;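 also: plate controls were DMSO wells for no effect and DEVD-CHO caspase inhibitor wells for full effect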
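System – cell-free apoptosome with Apaf-1, procaspase-3 and caspase-9 · Buffer or medium – pH 7.5 Hepes buffer with CHAPS, BSA, DTT · Also added – cytochrome c with DEVD-Rh110 · Times – 30 min compound preincubation, 50 min activation, room temperature · Technique – Rh110 fluorescence intensity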
GSTO1 inh – inhibitors of recombinant GSTO1, primary screen, counter-screen for RBBP9 inhibitor project, biochemical, fluorescence polarization. activity-based probe fluorescence polarization. inhibition, % at 5.96 µM. 1.1% of 300,000 active. AID 1974, 2009;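 active = inhibition above the campaign mean inhibition plus 3 SD, cut at about 35% in these data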;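 also: 0% = GSTO1-1 with DMSO and 100% = wells lacking GSTO1-1 enzyme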
UBC13 inh – UBC13 polyubiquitin chain formation inhibitors, primary screen, biochemical, TR-FRET, uHTS; Ubiquitin-conjugating enzyme E2 N (Homo sapiens), P61088; AID 485273, 2010; inhibition, % at 20 µM; 0.47% of 330,000 active; in the data active = inhibition above about 45%, passing the limit was not always enough; inconclusive = no clear call, values can overlap the other calls
Casp3 UBC13 ctr – CASP3 inhibitor validation, counterassay for project on UBE2N polyubiquitination blockers, biochemical, one dose; shares compounds with UBC13 inh; Recombinant caspase-3, Caspase-Glo 3/7 luminescence, 60 min; inhibition, % at 20 µM; 4% of 1,400 active;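 active = mean inhibition across replicates above about 26%, limit read from the data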;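 also: plate controls were DMSO with caspase-3 for no effect and DMSO wells lacking enzyme for full effect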
UBC13 confirm – UBC13 polyubiquitination inhibitors, single-point retest, confirmation, biochemical, TR-FRET, single concentration | shares compounds with UBC13 inh | inhibition, % at 10 µM | 68% of 1,400 active; in the data active = inhibition above about 45%; inconclusive = no clear call, values can overlap the other calls
Apaf-1 inh conf – Apaf-1 inhibitors, single-dose retest, confirmation, biochemical, fluorescence, DEVD-Rh110, 20 µM. shares compounds with Apaf1 inhib. reconstituted apoptosome, caspase-3 DEVD-Rh110 fluorescence. inhibition, % at 20 µM. 25% of 1,800 active. AID 504614, 2011;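 active = mean inhibition of at least 40% at 20 µM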;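 also: plate controls were DMSO wells for no effect and DEVD-CHO caspase inhibitor control wells for full effect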
Rh110 interf inh – Rh110 fluorescence interference by putative Apaf-1 inhibitors, confirmation, artefact control for Apaf-1 inhibitor project, biochemical, 20 µM; shares compounds with Apaf1 inhib; quenched caspase reaction; activation (fluorescence interference), % at 20 µM; 1,800 tested, under 10 active; AID 504615, 2011;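 active = signal rise of 40% or more at 20 µM, treated as a fluorescence artifact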
Apaf1 inh interf – fluorescence interference of Apaf-1 inhibitor hits, dose response, artefact control for Apaf-1 inhibitor project. IC50, µM. fluorescence interference counterscreen, Apaf-1 assay format. 460 tested, under 10 active. shares compounds with Apaf1 inhib; call rule not given here
* marks the source's active call; other numbers are inactive results; u = inconclusive; x = not tested or not shown; ! = a repeat was not active.

SMILES | Rin1 Abl inh | PAD4 FP inh | UBC9 SUMO inh | Apaf1 inhib | GSTO1 inh | UBC13 inh | Casp3 UBC13 ctr | UBC13 confirm | Apaf-1 inh conf | Rh110 interf inh | Apaf1 inh interf
CCC[C@@H](CN1CCC[C@H]1CN1C(N)=NC[C@@H]1Cc1ccccc1)N1C[C@@H]([C@H](C)CC)N(CCc2ccc(Cl)c(Cl)c2)C1=N | 1 | -3 | x | 67* | x | 74* | 0 | 74* | 9 | 2 | x
Cc1c(C)c2cc(Cl)c(O)c(CN(C)C)c2oc1=O | -4 | -2 | 44 | 10 | 0 | 15 | x | x | x | x | x
NS(=O)(=O)c1ccc(CCNC(=O)CSc2nc3ccsc3c(=O)n2Cc2ccccn2)cc1 | 2 | x | x | x | x | x | x | x | x | x | x
Oc1ccccc1N=N/C(=N/Nc1ccccc1O)c1ccccc1 | 3 | 3 | x | 6 | 17 | 13 | x | x | x | x | x
C#CCOCCOCCOCCNc1nc(N2CCN(C(=O)CCCCCCCCCCNC(=O)[C@@H](CCC(=O)O)n3cc(CCCCCN)nn3)CC2)nc(N2CCN(C(=O)CCCCCCCCCCNC(=O)[C@H](CCCCN)n3cc(C[C@@H](C)CC)nn3)CC2)n1 | 3 | 0 | x | 72* | 3 | 120* | -2 | 124* | 50* | 7 | >100
O=C(CCC(=O)OCCOc1ccccc1)OCCOc1ccccc1 | 0 | x | x | x | x | x | x | x | x | x | x
Cc1ccc(Cc2c(-c3cccc(Cl)c3)nc3ccc(Cl)cn23)cc1 | -1 | x | x | x | x | x | x | x | x | x | x
NC[C@@H]1O[C@H](C23CC4CC(CC(C4)C2)C3)Cc2c1ccc(O)c2O | 5 | -6 | -9 | 42* | 2 | 55* | -1 | 54* | 3 | 6 | x
CCOC(=O)C1=C(COCCN)NC(C)=C(C(=O)OC)C1c1ccccc1Cl (configuration not stated) | -2 | -5 | x | 49*! | 6 | 61*! | 3 | 37 | 8 | -10 | x
CCOC(=O)c1ccccc1Nc1cn(C(C)=O)c2ccccc12 | -2 | -6 | 14 | 8 | -4 | -2 | x | x | x | x | x
CN(C)c1ccc(CNC(=O)C2(C)Cc3c(-c4ccc5c(c4)OCO5)ccnc3O2)cc1 (configuration not stated) | -3 | x | x | x | x | x | x | x | x | x | x
C#CCOCCOCCOCCNc1nc(N2CCN(C(=O)[C@H](CCCN=C(N)N)n3cc(C(N)[C@@H](C)CC)nn3)CC2)nc(N2CCN(C(=O)[C@H](CCCCN)n3cc([C@@H](N)CC(N)=O)nn3)CC2)n1 (some centres not stated) | 0 | -1 | x | 6 | x | 50* | -5 | 44 | x | x | x
CCCC(C)NC(=O)Cn1c(=O)c2c(ncn2CCC(C)C)n(Cc2ccccc2)c1=O (configuration not stated) | 0 | -1 | 17 | -1 | 3 | 4 | x | x | x | x | x
CCC[C@@H](CN1CCC[C@H]1CN1C(N)=NC[C@H]1CC(C)C)N1C[C@@H](Cc2ccccc2)N(CCc2ccc(Cl)c(Cl)c2)C1=N | -3 | -6 | x | 68* | x | 82* | 0 | 89* | 25 | 9 | x
CCN(CC)CCOC(=O)c1ccc(N/C=C(/C#N)c2nc(-c3ccc(OC)c(OC)c3)cs2)cc1 | -13 | -5 | x | 55* | 7 | 117* | -2 | 138* | 67* | 12 | >100
COc1cccc(NC(=O)CSCc2nc3sc(C)c(C)c3c(=O)[nH]2)c1 | 1 | x | x | x | x | x | x | x | x | x | x
CCCCN(CC)S(=O)(=O)c1ccc(C(=O)N(CCCN(C)C)c2nc3cc(C)cc(C)c3s2)cc1 | 3 | -4 | 0 | 47* | 8 | 80* | 0 | 102* | 15 | 7 | x
CCCNC(=O)C1(C)CCCN(Cc2c(F)cccc2F)C1 (configuration not stated) | 4 | x | x | x | x | x | x | x | x | x | x
COC(=O)C1=C(C)N(Cc2ccccc2)C(=NCc2cc(OC)c(OC)c(OC)c2)N[C@H]1c1ccc(Br)cc1 | 2 | -1 | x | 55* | x | 55* | -1 | 48* | 11 | 7 | x

Screens (PubChem BioAssay)
